The source of these data is ChEMBL document CHEMBL4402517, “Rational modification of Mannich base-type derivatives as novel antichagasic compounds: Synthesis, in vitro and in vivo evaluation” (Bioorg Med Chem, 2019).

In series [1] the test system is Trypanosoma cruzi. Briefly: Trypanocidal activity against Trypanosoma cruzi trypomastigote form infected in African green monkey Vero cells assessed as ratio of infected cells at 25 uM measured after 72 hrs by Giemsa staining based assay relative to control. The series is classed as functional. The procedure, abridged: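 Vero cells in RPMI with 10% heat-inactivated FBS, seeded at 1 × 10^4/well on coverslips for 24 h at 37 °C, 5% CO2. Infected with bloodstream trypomastigotes at MOI 10:1 for 24 h, then washed three times with PBS. Compounds added at 3.1–50 µM for 72 h. Infected cells counted after Giemsa staining. Triplicates, two separate determinations.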

Series [2] relates to Trypanosoma cruzi. Briefly: Antitrypanosomal activity against Trypanosoma cruzi MHOM/Pe/2011/Arequipa;DTU 5 bloodstream trypomastigotes infected in BALB/c mouse assessed as decrease in splenomegaly in chronic phase at 20 mg/kg/day, po administered for 5 consecutive days starting from day 70 post infection relative to untreated control. The series is classed as functional. Further details: scale not given: the % may be the effect or the level left. The procedure, abridged: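 Female BALB/c mice (three per group) were infected i.p. with 5 × 10^5 Arequipa trypomastigotes and dosed orally at 20 mg/kg/day for 5 days in 5% DMSO/0.5% HPMC. Controls were uninfected and vehicle-only groups. At the end of the experiment spleens were weighed and expressed as % of body weight.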

Series [3] can be described thus: Genotoxicity in Salmonella typhimurium TA1535 harboring pSK1002 assessed as survival at 0.5 mg/ml in presence of Sprague-Dawley rat liver S9 fraction metabolic activation by SOS/umu assay relative to control. It is filed as toxicity, subcellular. As to conditions: salmonella enterica subsp. enterica serovar typhimurium, read-out: Survival. The procedure, abridged: (§1)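 Survival of S. typhimurium TA1535/pSK1002 exposed to a range of compound concentrations with or without S9 mix in 96-well format. Survival percentage measured as the cytotoxicity arm of the SOS/umu test. Concentrations with survival ≥80% are counted as non-cytotoxic.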

The nature of series [4]: Genotoxicity in Salmonella typhimurium TA1535 harboring pSK1002 assessed as survival at 0.031 mg/ml in absence of Sprague-Dawley rat liver S9 fraction metabolic activation by SOS/umu assay relative to control. It is filed as toxicity. The settings on record: salmonella enterica subsp. enterica serovar typhimurium, read-out: Survival. The procedure, abridged:
as §1

The nature of series [5]: Genotoxicity in Salmonella typhimurium TA1535 harboring pSK1002 assessed as umu gene induction at 1 mg/ml in presence of Sprague-Dawley rat liver S9 fraction metabolic activation by SOS/umu assay relative to control. It is filed as toxicity, subcellular. As to conditions: salmonella enterica subsp. enterica serovar typhimurium, read-out: FC. The procedure, abridged: (§2)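 umu induction in S. typhimurium TA1535/pSK1002, with or without S9 mix, in 96-well format. β-galactosidase read colorimetrically with ONPG substrate. Output given as relative units and induction factor (IF). The run is valid if positive controls reach IF ≥2. A compound counts as genotoxic at IF ≥2 at a concentration giving ≥80% bacterial survival.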

Series [6] in a line: Toxicity in BALB/c mouse infected with Trypanosoma cruzi MHOM/Pe/2011/Arequipa;DTU 5 bloodstream trypomastigote assessed as decrease in serum urea level in acute phase at 20 mg/kg/day, po administered for 5 consecutive days starting from day 8 post infection and measured on day 100 post infection by biochemical analysis relative to control. The series is classed as organism-based. Also noted: scale not given: the % may be the effect or the level left. The settings on record: in vivo. The procedure, abridged: (§3)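 Female BALB/c mice (10–12 weeks, 14–20 g; groups of three) were infected i.p. with 5 × 10^5 Arequipa bloodstream trypomastigotes. Dosing was oral at 20 mg/kg/day for 5 days, from day 8 pi (acute) or day 70 pi (chronic), as a 2 mg/ml suspension in 5% DMSO/0.5% HPMC; controls received vehicle. Cyclophosphamide 200 mg/kg i.p. was given at day 80 pi. Serum was collected 2 days post-treatment and at necropsy by cardiac puncture and compared with infected untreated controls.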

The nature of series [7]: Genotoxicity in Salmonella typhimurium TA1535 harboring pSK1002 assessed as survival at 0.016 mg/ml in absence of Sprague-Dawley rat liver S9 fraction metabolic activation by SOS/umu assay relative to control. It is filed as toxicity. The settings on record: salmonella enterica subsp. enterica serovar typhimurium, read-out: Survival. The procedure, abridged:
as §1

Series [8] in a line: Toxicity in BALB/c mouse infected with Trypanosoma cruzi MHOM/Pe/2011/Arequipa;DTU 5 bloodstream trypomastigote assessed as decrease in serum total bilirubin level in chronic phase at 20 mg/kg/day, po administered for 5 consecutive days starting from day 70 post infection measured on day 100 post infection relative to control. The series is classed as organism-based. Further details: scale not given: the % may be the effect or the level left. The settings on record: in vivo. The procedure, abridged:
as §3

Series [9] in a line: Toxicity in BALB/c mouse infected with Trypanosoma cruzi MHOM/Pe/2011/Arequipa;DTU 5 bloodstream trypomastigote assessed as decrease in serum aspartate aminotransferase level in chronic phase at 20 mg/kg/day, po administered for 5 consecutive days starting from day 70 post infection and measured at day 76 post infection relative to control. Also noted: scale not given: the % may be the effect or the level left. The settings on record: in vivo. It is filed as organism-based. The procedure, abridged:
as §3

Series [10] can be described thus: Toxicity in BALB/c mouse infected with Trypanosoma cruzi MHOM/Pe/2011/Arequipa;DTU 5 bloodstream trypomastigote assessed as change in serum lactate dehydrogenase level in acute phase at 20 mg/kg/day, po administered for 5 consecutive days starting from day 8 post infection and measured on day 100 post infection by biochemical analysis relative to control. The series is classed as organism-based. As to conditions: in vivo. The procedure, abridged: as §3

Series [11] can be described thus: Genotoxicity in Salmonella typhimurium TA1535 harboring pSK1002 assessed as survival at 0.008 mg/ml in presence of Sprague-Dawley rat liver S9 fraction metabolic activation by SOS/umu assay relative to control. It is filed as toxicity, subcellular. As to conditions: salmonella enterica subsp. enterica serovar typhimurium, read-out: Survival. The procedure, abridged:
as §1

The nature of series [12]: Toxicity in BALB/c mouse infected with Trypanosoma cruzi MHOM/Pe/2011/Arequipa;DTU 5 bloodstream trypomastigote assessed as change in serum aspartate aminotransferase level in acute phase at 20 mg/kg/day, po administered for 5 consecutive days starting from day 8 post infection and measured on day 100 post infection by biochemical assay relative to control. The series is classed as organism-based. As to conditions: in vivo. The procedure, abridged:
as §3

Series [13] in a line: Genotoxicity in Salmonella typhimurium TA1535 harboring pSK1002 assessed as umu gene induction at 0.016 mg/ml in absence of Sprague-Dawley rat liver S9 fraction metabolic activation by SOS/umu assay relative to control. It is filed as toxicity. The settings on record: salmonella enterica subsp. enterica serovar typhimurium, read-out: FC. The procedure, abridged: as §2
The nature of series [14]: Genotoxicity in Salmonella typhimurium TA1535 harboring pSK1002 assessed as survival at 0.031 mg/ml in presence of Sprague-Dawley rat liver S9 fraction metabolic activation by SOS/umu assay relative to control. The series is classed as toxicity, subcellular. As to conditions: salmonella enterica subsp. enterica serovar typhimurium, read-out: Survival. The procedure, abridged:
as §1

Series [15] in a line: Genotoxicity in Salmonella typhimurium TA1535 harboring pSK1002 assessed as umu gene induction at 0.031 mg/ml in absence of Sprague-Dawley rat liver S9 fraction metabolic activation by SOS/umu assay relative to control. As to conditions: salmonella enterica subsp. enterica serovar typhimurium, read-out: FC. The series is classed as toxicity. The procedure, abridged:
as §2

Series [16] is described as follows: Toxicity in BALB/c mouse infected with Trypanosoma cruzi MHOM/Pe/2011/Arequipa;DTU 5 bloodstream trypomastigote assessed as decrease in serum urea level in chronic phase at 20 mg/kg/day, po administered for 5 consecutive days starting from day 70 post infection and measured at day 76 post infection relative to control. The series is classed as organism-based. Further details: scale not given: the % may be the effect or the level left. The settings on record: in vivo. The procedure, abridged: as §3

The nature of series [17]: Genotoxicity in Salmonella typhimurium TA1535 harboring pSK1002 assessed as umu gene induction at 0.004 mg/ml in absence of Sprague-Dawley rat liver S9 fraction metabolic activation by SOS/umu assay relative to control. It is filed as toxicity. The settings on record: salmonella enterica subsp. enterica serovar typhimurium, read-out: FC. The procedure, abridged:
as §2

The nature of series [18]: Toxicity in BALB/c mouse infected with Trypanosoma cruzi MHOM/Pe/2011/Arequipa;DTU 5 bloodstream trypomastigote assessed as decrease in serum uric acid level in acute phase at 20 mg/kg/day, po administered for 5 consecutive days starting from day 8 post infection and measured on day 100 post infection by biochemical analysis relative to control. The series is classed as organism-based. The settings on record: in vivo. Further details: scale not given: the % may be the effect or the level left. The procedure, abridged: as §3

Consider `O=C(CCN1CCN(c2ccc(Cl)cc2)CC1)c1ccc(O)cc1`, for which the Ratio with Trypanosoma cruzi [1] is on record as 19%. The Activity was 81% in the series with Trypanosoma cruzi [2]; “<= 10%” in series [6]; “<= 10%” in series [8]; “<= 10%” in [9]; greater than 10% in series [10]; greater than 10% in [12]. Moreover, the Activity result in [16] was “<= 30%”. The viability at 0.5 mg/ml in series [3] was 157%. The figures for the viability at 0.031 mg/ml in series [4] and in series [14] were 107% and 102%, respectively. Also, the fold induction at 1 mg/ml in series [5] is 0.38. For the same compound, the viability at 0.016 mg/ml in series [7] came to 130%. In addition, in series [11], the viability at 0.008 mg/ml amounted to 109%. For the same compound, the fold induction at 0.016 mg/ml in [13] worked out at 0.66. Moreover, in series [15], the fold induction at 0.031 mg/ml worked out at 0.7. For the same compound, in series [17], the fold induction at 0.004 mg/ml was found to be 0.68.
For `O=C(CCN1CCN(c2ccc(C(F)(F)F)cc2)CC1)c1ccc(O)cc1`, the Activity in the series on Trypanosoma cruzi [2] is listed as 66%; in [18] it was “<= 30%”; in series [9], “<= 10%”; in series [10] it was greater than 10%; in [12], greater than 10%. Moreover, the viability at 0.5 mg/ml in series [3] was 124%. Moreover, the viability at 0.031 mg/ml in series [4] came out at 112%; in series [14], 107%. Further, the fold induction at 1 mg/ml in [5] worked out at 0.37. Further, the viability at 0.016 mg/ml in series [7] worked out at 127%. In addition, the viability at 0.008 mg/ml in series [11] was determined as 104%. The fold induction at 0.016 mg/ml in [13] came out at 0.74. Also, in [15], the fold induction at 0.031 mg/ml came out at 0.66. In addition, the fold induction at 0.004 mg/ml in [17] turned out to be 0.69.
On to `O=C(Cn1ccnc1[N+](=O)[O-])NCc1ccccc1` [BENZNIDAZOLE], for which, in the series with Trypanosoma cruzi [1], the Ratio came out at 18%. For the same compound, the Activity result in series [6] is “<= 20%”; in [18], “<= 10%”; in series [8], “<= 10%”; in series [16], “<= 20%”.
